Where “and” joins values, the source holds several entries; their conditions need not be identical. Equal entries are not always repeated.

In experiment [1] the test system is P388. The experiment in a line: Compound was tested for the antitumor activity against P388 lymphocytic leukemia at dose level of 240 mg/kg; 0/6. In kind it is functional, Mus musculus.
Experiment [2] has as its system Homo sapiens. Briefly: Compound was tested in vivo for the antitumor activity against solid tumor models at dose level of 200 mg/kg (MX-1 assay). In kind it is functional.
In experiment [3] the test system is P388. The experiment in a line: Compound was tested in vivo for its antitumor activity against P388 lymphocytic leukemia and at dose level of 120 mg/kg; Toxic dose. In kind it is functional, organism-based. The note with it: Mus musculus. More on the design: dose 120 mg/kg.
Experiment [4] concerns M5076. Briefly: Compound was tested in vivo for the antitumor activity against solid tumor models at dose level of 50 mg/kg (M5076 assay). It is filed as functional.
For experiment [5], the system named is P388. Briefly: Compound was tested for the antitumor activity against P388 lymphocytic leukemia at dose level of 120 mg/kg; 5/6. It is filed as functional, Mus musculus.
Experiment [6] deals with P388. Briefly: Compound was tested for the antitumor activity against P388 lymphocytic leukemia at dose level of 60 mg/kg; 6/6. In kind it is functional, Mus musculus.
The test system of experiment [7] is P388. The experiment in a line: Compound was tested for the antitumor activity against P388 lymphocytic leukemia at dose level of 120 mg/kg. In kind it is functional, Mus musculus.
Experiment [8] has as its system P388. Briefly: Compound was tested for the antitumor activity against P388 lymphocytic leukemia at dose level of 30 mg/kg; 6/6. It is filed as functional, Mus musculus.
In experiment [9] the test system is P388. The experiment in a line: Compound was tested for the antitumor activity against P388 lymphocytic leukemia at dose level of 15 mg/kg. It is filed as functional, Mus musculus.
Experiment [10] deals with P388. Briefly: Compound was tested in vivo for the antitumor activity against P388 lymphocytic leukemia at dose level of 60 mg/kg. In kind it is functional, Mus musculus.
Experiment [11] in a line: Compound was tested for the antitumor activity against solid tumor models at dose level of 100 mg/kg (LOX assay). It is filed as functional, Homo sapiens.
The test system of experiment [12] is P388. The experiment in a line: Compound was tested in vivo for its antitumor activity against P388 lymphocytic leukemia at dose level of 60 mg/kg. It is filed as functional, Mus musculus.
Experiment [13] relates to P388. The experiment in a line: Compound was tested for the antitumor activity against P388 lymphocytic leukemia at dose level of 15 mg/kg; 6/6. It is filed as functional, Mus musculus.
Experiment [14] deals with P388. The experiment in a line: Compound was tested for the antitumor activity against P388 lymphocytic leukemia at dose level of 60 mg/kg. In kind it is functional, Mus musculus.
The nature of experiment [15]: Pseudo-first order rate constant for the reaction with 4-(p-Nitrobenzyl)pyridine. A digest of the protocol:
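Alkylating ability was measured against 4-(p-nitrobenzyl)pyridine (NBP), with 0.2 µmol alkylating agent and 240 µmol NBP as starting amounts. At timed points the mixture was diluted with acetone, mixed 3 s, and read at once at 570 nm. The blank was NBP, water, absolute ethanol, base solution and acetone. k' = slope of E570 vs time. Competing hydrolysis was assumed minor and neglected in the initial phase.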

In experiment [16] the test system is M5076. Briefly: Compound was tested for the antitumor activity against solid tumor models at dose level of 50 mg/kg (M5076 assay). In kind it is functional.
Experiment [17] concerns P388. The experiment in a line: Compound was tested in vivo for its antitumor activity against P388 lymphocytic leukemia at dose level of 15 mg/kg. In kind it is functional, Mus musculus.
For experiment [18], the system named is P388. Briefly: Compound was tested in vivo for its antitumor activity against P388 lymphocytic leukemia at dose level of 240 mg/kg; Toxic dose. In kind it is functional, organism-based. More on the design: dose 240 mg/kg. The note with it: Mus musculus.
A short description of experiment [19]: Compound was tested in vivo for the antitumor activity against solid tumor models at dose level of 100 mg/kg (LOX assay). In kind it is functional, Homo sapiens.
For experiment [20], the system named is P388. The experiment in a line: Compound was tested in vivo for its antitumor activity against P388 lymphocytic leukemia at dose level of 30 mg/kg. In kind it is functional, Mus musculus.
The test system of experiment [21] is Homo sapiens. Briefly: Compound was tested for the antitumor activity against solid tumor models at t dose level of 200 mg/kg (MX-1 assay). It is filed as functional.
Experiment [22] has as its system P388. The experiment in a line: Compound was tested for the antitumor activity against P388 lymphocytic leukemia at dose level of 30 mg/kg. It is filed as functional, Mus musculus.
For experiment [23], the system named is P388. Briefly: Compound was tested in vivo for the antitumor activity against P388 lymphocytic leukemia at dose level of 15 mg/kg. In kind it is functional, Mus musculus.
Experiment [24] concerns P388. Briefly: Compound was tested in vivo for the antitumor activity against P388 lymphocytic leukemia at dose level of 30 mg/kg. In kind it is functional, Mus musculus.
The test system of experiment [25] is P388. The experiment in a line: Compound was tested for the antitumor activity against P388 lymphocytic leukemia at dose level of 40 mg/kg. In kind it is functional, Mus musculus.
The subject of experiment [26] is P388. The experiment in a line: Compound was tested in vivo for its antitumor activity against P388 lymphocytic leukemia at dose level of 120 mg/kg; Toxic dose. It is filed as functional, organism-based. More on the design: dose 120 mg/kg. The note with it: Mus musculus.
Experiment [27] relates to P388. Briefly: Compound was tested for the antitumor activity against P388 lymphocytic leukemia at dose level of 20 mg/kg. It is filed as functional, Mus musculus.
Experiment [28] concerns P388. The experiment in a line: Compound was tested for the antitumor activity against P388 lymphocytic leukemia at dose level of 20 mg/kg; 6/6. In kind it is functional, Mus musculus.
In experiment [29] the test system is P388. Briefly: Compound was tested in vivo for the antitumor activity against P388 lymphocytic leukemia at dose level of 20 mg/kg. It is filed as functional, Mus musculus.
In experiment [30] the test system is P388. Briefly: Compound was tested for the antitumor activity against P388 lymphocytic leukemia at dose level of 240 mg/kg; 6/6. In kind it is functional, Mus musculus.
For experiment [31], the system named is P388. The experiment in a line: Compound was tested in vivo for its antitumor activity against P388 lymphocytic leukemia at dose level of 40 mg/kg. It is filed as functional, Mus musculus.
The subject of experiment [32] is P388. Briefly: Compound was tested in vivo for the antitumor activity against P388 lymphocytic leukemia at dose level of 40 mg/kg. It is filed as functional, Mus musculus.
Experiment [33] concerns P388. Briefly: Compound was tested for the antitumor activity against P388 lymphocytic leukemia at dose level of 240 mg/kg. It is filed as functional, Mus musculus.
Experiment [34] has as its system P388. The experiment in a line: Compound was tested in vivo for the antitumor activity against P388 lymphocytic leukemia at dose level of 120 mg/kg. It is filed as functional, Mus musculus.
Experiment [35] concerns P388. The experiment in a line: Compound was tested for the antitumor activity against P388 lymphocytic leukemia at dose level of 40 mg/kg; 6/6. In kind it is functional, Mus musculus.
The test system of experiment [36] is P388. The experiment in a line: Compound was tested in vivo for its antitumor activity against P388 lymphocytic leukemia at dose level of 20 mg/kg. It is filed as functional, Mus musculus.
In experiment [37] the test system is P388. Briefly: Compound was tested for the antitumor activity against P388 lymphocytic leukemia at dose level of 120 mg/kg; 6/6. It is filed as functional, Mus musculus.
The test system of experiment [38] is P388. The experiment in a line: Compound was tested in vivo for its antitumor activity against P388 lymphocytic leukemia at dose level of 120 mg/kg. In kind it is functional, Mus musculus.
In experiment [39] the test system is P388. Briefly: Compound was tested in vivo for its antitumor activity against P388 lymphocytic leukemia at dose level of 240 mg/kg. It is filed as functional, Mus musculus.
Experiment [40] relates to M5076. The experiment in a line: Compound was tested for the antitumor activity against solid tumor models at dose level of 800 mg/kg (M5076 assay). It is filed as functional.
The test system of experiment [41] is Homo sapiens. The experiment in a line: Compound was tested for the antitumor activity against solid tumor models at t dose level of 800 mg/kg (MX-1 assay). It is filed as functional.
Experiment [42] deals with Homo sapiens. Briefly: Compound was tested in vivo for the antitumor activity against solid tumor models at dose level of 800 mg/kg (MX-1 assay). In kind it is functional.
The nature of experiment [43]: Compound was tested for the antitumor activity against solid tumor models at dose level of 400 mg/kg (LOX assay). In kind it is functional, Homo sapiens.
Experiment [44] in a line: Compound was tested in vivo for the antitumor activity against solid tumor models at dose level of 400 mg/kg (LOX assay). In kind it is functional, Homo sapiens.
The test system of experiment [45] is M5076. Briefly: Compound was tested in vivo for the antitumor activity against solid tumor models at dose level of 800 mg/kg (M5076 assay). In kind it is functional, Homo sapiens.
Experiment [46] concerns P388. Briefly: Compound was tested in vivo for the antitumor activity against P388 lymphocytic leukemia at dose level of 240 mg/kg. In kind it is functional, Mus musculus.

On to `CC(C)NC(=O)OCc1c(-c2ccccc2)c(COC(=O)NC(C)C)n(C)c1-c1ccccc1`, for which the TDS with P388 [1] was determined as 0; in the experiment on P388 [5], 5; with P388 [6], 6; in the experiment with P388 [8], 6; with P388 [13] it was 6. The T/C in the experiment on Homo sapiens [2] is -3%; with M5076 [4], 139%; in the experiment on P388 [10], 180%; in [19] it was 180%; in the experiment with P388 [23] it was 134%; with P388 [24], 150%. The KE result in the experiment on P388 [3] is “Toxic”; in the experiment with P388 [12] it was 3.89; with P388 [17], -0.19; in the experiment with P388 [18] it was “Toxic”; in the experiment on P388 [20], 0.88. The Weight difference in the experiment with P388 [7] is given as -4.5 g; with P388 [9], -3.7 g; in experiment [11], -3.5 g; in the experiment on P388 [14], -3.8 g; in the experiment on M5076 [16], -2.5 g; with Homo sapiens [21], -7.2 g. Moreover, in the experiment on P388 [22], the Weight difference was -5.3 g. The compound further showed a K' in [15] of 0.00112 abs/time.
In the case of `CC(C)NC(=O)OCc1c(COC(=O)NC(C)C)c(-c2ccccc2)n(C)c1-c1ccccc1`, the Weight difference is listed as -1.6 g in the experiment on P388 [25]; -0.1 g in the experiment with P388 [27]; -4.4 g in the experiment on P388 [7]; -5.5 g in the experiment with P388 [33]; -2.2 g with P388 [14]. For the same compound, the KE result was “Toxic” in the experiment with P388 [26]; 2.85 in the experiment with P388 [31]; 6.43 in the experiment on P388 [12]; 0.08 in the experiment on P388 [36]; “Toxic” in the experiment on P388 [18]. Moreover, the TDS with P388 [6], in the experiment on P388 [28], with P388 [30], in the experiment on P388 [35] and with P388 [37] was 6 each time. Besides, the T/C is 137% and 205% with P388 [29]; 209% in the experiment with P388 [10]; 168% with P388 [32]; 94% in the experiment with P388 [34]. Also, the K' in experiment [15] was determined as 0.00498 abs/time.
Regarding `CC(C)NC(=O)OCc1c(-c2ccccc2)c(-c2ccccc2)n(C)c1COC(=O)NC(C)C`, the TDS with P388 [6], in the experiment on P388 [30] and with P388 [37] was 6 in each case. The Weight difference with P388 [7] is listed as 1.5 g; with M5076 [40] it was -2.8 g; in the experiment on P388 [33], -2.4 g; with P388 [14], -1.1 g; in the experiment on Homo sapiens [41] it was -5.3 g; in [43] it was -3.3 g. Besides, the results for the KE in the experiment on P388 [38], with P388 [39] and in the experiment with P388 [12] were 2.06, 3.74 and 0.59, respectively. The T/C with P388 [10] is reported as 142%; in the experiment on P388 [34], 160%; in the experiment with Homo sapiens [42] it was 0%; in experiment [44], 301%; in the experiment with M5076 [45] it was 178%; in the experiment on P388 [46], 181%. Besides, the K' in [15] came out at 0.00321 abs/time.
As for `CC(C)NC(=O)OCc1c(-c2ccccc2)c(-c2ccccc2)c(COC(=O)NC(C)C)n1C`, the TDS ratio in the experiment with P388 [7], in the experiment with P388 [33] and in the experiment with P388 [14] was 6 throughout. Besides, the Weight difference in the experiment on P388 [7] was -0.2 g; with P388 [33], -1.7 g; in the experiment with P388 [14], 0 g. For the same compound, the figures for the KE in the experiment with P388 [38], with P388 [39] and in the experiment on P388 [12] were -1.56, -1.51 and -1.44, respectively. Besides, the values for the T/C in the experiment on P388 [10], in the experiment on P388 [34] and in the experiment with P388 [46] were 107%, 98% and 101%, respectively. In experiment [15], this compound registered a K' of 0.00669 abs/time.

Source of the values: ChEMBL document CHEMBL1123467, “Comparison of the chemical reactivities and antineoplastic activities of alpha,beta-, alpha,beta'-, beta,beta'-, and alpha,alpha'-bis[[[(2-propylamino)carbonyl]oxy]methyl]-substituted pyrroles” (1986).
